Measurements reported in ChEMBL document CHEMBL4837188, “Identification of Novel Tricyclic Benzo[1,3]oxazinyloxazolidinones as Potent Antibacterial Agents with Excellent Pharmacokinetic Profiles against Drug-Resistant Pathogens” (J Med Chem, 2021).
Converted amounts (≈) assume the structure as drawn.

Tests used:
[1] = Metabolic stability in CD-1 mouse liver microsomes assessed as substrate remaining in presence of NADPH incubated for 30 mins by LC-MS analysis; format: ADME, Microsome; conditions: read-out: Stabilty
In short: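 Microsomes from male CD-1 mouse or pooled human, 1 mg/mL protein in 0.05 M phosphate buffer pH 7.4. Compound at final 0.1 μM with DMSO cosolvent. Incubated at 37 °C with 1 mM NADPH, or with buffer in place of NADPH. Sampled at 0 and 30 min and quenched with acetonitrile. LC−MS measurement; substrate remaining at 30 min normalized to time zero.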

[2] = target: T1, Amine oxidase [flavin-containing] A (Homo sapiens, UniProt P21397); test: Inhibition of MAO-A (unknown origin) using kynuramine as substrate preincubated for 5 mins with substrate followed by enzyme addition and measured after 15 mins by LC-MS/MS analysis
T1 sequence (P21397 whole entry): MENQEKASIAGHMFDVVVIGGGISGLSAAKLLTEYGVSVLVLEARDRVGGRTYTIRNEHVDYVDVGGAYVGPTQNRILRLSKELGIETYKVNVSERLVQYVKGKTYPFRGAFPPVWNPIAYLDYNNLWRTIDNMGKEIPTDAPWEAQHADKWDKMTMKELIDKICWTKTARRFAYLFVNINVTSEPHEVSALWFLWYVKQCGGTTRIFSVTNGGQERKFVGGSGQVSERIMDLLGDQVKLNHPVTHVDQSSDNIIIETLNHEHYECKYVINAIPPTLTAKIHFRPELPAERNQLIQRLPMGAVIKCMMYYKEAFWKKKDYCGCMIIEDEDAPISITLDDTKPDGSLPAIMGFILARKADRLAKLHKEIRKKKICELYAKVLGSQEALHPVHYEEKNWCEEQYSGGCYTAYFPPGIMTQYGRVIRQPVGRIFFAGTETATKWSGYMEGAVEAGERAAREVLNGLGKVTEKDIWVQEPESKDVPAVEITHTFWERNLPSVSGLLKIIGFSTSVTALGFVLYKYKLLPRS
In short: (§1)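 Recombinant MAO-A (0.01 mg/mL working solution) or MAO-B (0.04 mg/mL working solution) in phosphate buffer. Kynuramine 40 μM working solution. Compound or DMSO preincubated with substrate for 5 min at 37 °C; enzyme then added and incubated 15 min at 37 °C. Reaction quenched. Product 4-hydroxyquinoline (printed as 4-hydroxyquinolinol) measured by LC−MS/MS. Six concentrations in 4-fold dilutions; IC50 from % inhibition versus vehicle.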

[3] = MRT (0 to infinity) in BALB/c mouse at 10 mg/kg, po measured upto 24 hrs by LC-MS/MS analysis; format: ADME, organism-based; conditions: in vivo
In short: (§2)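 Female BALB/c mice, 16−21 g, three per route. Oral dosing at 10 mg/kg as a 5 mg/mL suspension in 0.5% carboxymethyl cellulose. IV dosing at 1 mg/kg as a 1 mg/mL solution in 10% DMSO/50% PEG400/40% water. Blood sampled 15 min to 24 h after oral dosing and 5 min to 24 h after iv. LC/MS/MS quantification in ESI positive mode. Noncompartmental analysis; F = (AUCpo×dose_iv)/(AUCiv×dose_po)×100%.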

[4] = Elimination half life in BALB/c mouse at 10 mg/kg, po measured upto 24 hrs by LC-MS/MS analysis; format: ADME, organism-based; conditions: in vivo, read-out: beta t1/2 (converted); in short: as §2
[5] = AUC (0 to infinity) in BALB/c mouse at 10 mg/kg, po measured upto 24 hrs by LC-MS/MS analysis; format: ADME, organism-based; parameters: route oral, dose 10 mg/kg, time <=24; conditions: in vivo; in short: as §2
[6] = AUC (0 to t) in BALB/c mouse at 1 mg/kg, iv measured upto 24 hrs by LC-MS/MS analysis; format: ADME, organism-based; parameters: route intravenous, dose 1 mg/kg, time <=24; conditions: in vivo; in short: as §2
Enterococcus = test: Antibacterial activity against vancomycin resistant Enterococcus assessed as bacterial growth inhibition after 18 hrs by broth microdilution method; format: functional
Enterococcus faecium [7] = test: Antibacterial activity against linezolid resistant Enterococcus faecium 13549 assessed as bacterial growth inhibition after 18 hrs by broth microdilution method; format: functional
[8] = Inhibition of mitochondrial protein synthesis in […] H9C2 cells after 5 days by ELISA; format: functional, cell-based; conditions: Rattus norvegicus, H9c2, 120 h
In short: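 H9C2 cells in DMEM with 10% FBS, glutamine and NEAA, seeded at 1500 cells/well. After 18 h, compounds added at final 200 to 0.03 μM in nine 3-fold steps, then 5 days at 37 °C, 5% CO2. Negative control 0.5% DMSO. Mitochondrial protein synthesis read by MitoBiogenesis In-Cell ELISA; IC50 fitted.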

Bacillus subtilis = test: Antibacterial activity against Bacillus subtilis 168 assessed as inhibition of bacterial growth incubated for 18 hrs by broth microdilution method; format: functional
In short: (§3)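 Broth microdilution in 96-well plates. Media: cation-adjusted Mueller−Hinton broth for S. aureus, brain heart infusion for VRE, Mueller−Hinton broth for the other strains. Incubated at 37 °C for 18 h, then A600 read. Percent growth inhibition calculated against 1% DMSO vehicle.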

[9] = Cmax in BALB/c mouse at 1 mg/kg, iv measured upto 24 hrs by LC-MS/MS analysis; format: ADME, organism-based; parameters: route intravenous, dose 1 mg/kg, time <=24; conditions: in vivo; in short: as §2
[10] = AUC (0 to infinity) in BALB/c mouse at 1 mg/kg, iv measured upto 24 hrs by LC-MS/MS analysis; format: ADME, organism-based; parameters: route intravenous, dose 1 mg/kg, time <=24; conditions: in vivo; in short: as §2
[11] = Clearance in BALB/c mouse at 1 mg/kg, iv measured upto 24 hrs by LC-MS/MS analysis; format: ADME, organism-based; conditions: in vivo; in short: as §2
Staphylococcus aureus = test: Antibacterial activity against vancomycin intermediate Staphylococcus aureus assessed as bacterial growth inhibition after 18 hrs by broth microdilution method; format: functional
[12] = target: T2, Amine oxidase [flavin-containing] B (Homo sapiens, UniProt P27338); test: Inhibition of MAO-B (unknown origin) using kynuramine as substrate preincubated for 5 mins with substrate followed by enzyme addition and measured after 15 mins by LC-MS/MS analysis; in short: as §1
T2 sequence (P27338 whole entry): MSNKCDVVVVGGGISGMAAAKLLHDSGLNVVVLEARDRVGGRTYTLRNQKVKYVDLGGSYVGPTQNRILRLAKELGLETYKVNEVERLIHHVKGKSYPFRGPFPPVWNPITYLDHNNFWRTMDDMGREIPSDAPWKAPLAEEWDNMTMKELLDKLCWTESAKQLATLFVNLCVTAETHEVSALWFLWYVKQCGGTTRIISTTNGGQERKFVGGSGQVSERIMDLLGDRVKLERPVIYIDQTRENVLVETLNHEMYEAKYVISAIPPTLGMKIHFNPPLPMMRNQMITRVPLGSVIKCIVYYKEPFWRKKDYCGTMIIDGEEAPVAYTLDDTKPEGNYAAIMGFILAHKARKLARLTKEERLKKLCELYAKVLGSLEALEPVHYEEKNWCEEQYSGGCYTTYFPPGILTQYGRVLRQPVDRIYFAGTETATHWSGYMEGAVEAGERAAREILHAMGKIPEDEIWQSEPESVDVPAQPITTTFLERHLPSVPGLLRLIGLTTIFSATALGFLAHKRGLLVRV

[13] = Tmax in BALB/c mouse at 10 mg/kg, po measured upto 24 hrs by LC-MS/MS analysis; format: ADME, organism-based; conditions: in vivo; in short: as §2
Enterococcus faecium [14] = test: Antibacterial activity against Enterococcus faecium ATCC 49624 assessed as bacterial growth inhibition after 18 hrs by broth microdilution method; format: functional; in short: as §3

## CC(=O)NC[C@@H]1OC(=O)N2Cc3cc(-c4ccc(C#N)nc4)c(F)cc3O[C@@H]12
[1]
  remaining at 0.5 h: 95.5%
[2]
  IC50: > 50 µM
[3]
  MRT inf: 5.86 h
[4]
  half-life: 3.76 h
[5]
  AUC(0-inf): 78700 ng·h/mL
[6]
  AUC(0-t) at 24 h: 6080 ng·h/mL
Enterococcus
  MIC: 0.25 µg/mL (≈ 0.654 µM)
Enterococcus faecium [7]
  MIC: 2 µg/mL (≈ 5.23 µM)
[8]
  IC50: 1.63 µM
Bacillus subtilis
  MIC: 0.125 µg/mL (≈ 0.327 µM)
[9]
  Cmax: 1790 ng/mL
[10]
  AUC(0-inf): 6160 ng·h/mL
[11]
  clearance: 2.71 mL/min/kg
Staphylococcus aureus
  MIC: 0.25 µg/mL (≈ 0.654 µM)
[12]
  IC50: 6.07 µM
[13]
  Tmax: 1.33 h
Enterococcus faecium [14]
  MIC: 1 µg/mL (≈ 2.62 µM)
